This is an account of results in the M2OR odorant receptor database.
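Also: active if original authors judged signal statistically different from baseline.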

This assay addresses T1, OR2M7 (Homo sapiens) (UniProt Q8NG81).
T1 sequence (whole entry): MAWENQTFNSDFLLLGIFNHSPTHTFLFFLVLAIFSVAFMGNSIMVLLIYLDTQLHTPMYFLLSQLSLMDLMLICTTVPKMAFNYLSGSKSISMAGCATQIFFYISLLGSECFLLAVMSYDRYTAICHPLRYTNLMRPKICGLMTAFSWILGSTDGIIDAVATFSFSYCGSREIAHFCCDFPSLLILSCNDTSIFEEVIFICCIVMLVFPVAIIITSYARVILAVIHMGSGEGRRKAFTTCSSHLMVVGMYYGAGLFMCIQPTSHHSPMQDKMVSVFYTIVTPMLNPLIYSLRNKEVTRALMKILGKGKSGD
To be noted: stereoisomer not certain. Put shortly: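 Transient luciferase assays in mammalian cell lines were common, though methods varied by source. The values come from published papers and their supplementary material, with extra details from the original authors when needed. Responsive refers to a measured signal the original authors judged statistically different from baseline, and non-responsive (inactive) to the remainder.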
Consider `c1ccccc1`, for which the “odorant receptor agonist call” value is “inactive”.

With `CCCCCCCO`, the “odorant receptor agonist call” value was “inactive”.

In the case of `CCCCCCCC(=O)[O-].[H+]`, the “odorant receptor agonist call” value is “inactive”.

`CCC(=O)C(=O)CC`: the “odorant receptor agonist call” value is “inactive”.

In the case of `CCCCCCCCCCO`, the “odorant receptor agonist call” value is “inactive”.

On to `CCCCCC=O`, for which the “odorant receptor agonist call” value is “inactive”.

Turning to `O=C(c1ccccc1)c1ccccc1`, the “odorant receptor agonist call” value was “inactive”.

For `CCCCCCCCCC(=O)[O-].[H+]`, the “odorant receptor agonist call” value is “inactive”.

For `CCC(S)C(C)CO` (configuration not stated), the “odorant receptor agonist call” value was “inactive”.

Regarding `CCCCCCOC(C)=O`, the “odorant receptor agonist call” value is “inactive”.

Take `O=C1CCOc2ccccc21`: the “odorant receptor agonist call” value was “inactive”.

Take `CCCCC(C)=O`: the “odorant receptor agonist call” value was “inactive”.

Turning to `CCCC(C)=O`, the “odorant receptor agonist call” value is “inactive”.

With `CC(=O)Oc1ccccc1`, the “odorant receptor agonist call” value was “inactive”.

Regarding `CCCCCC1=C(C)CCC1=O`, the “odorant receptor agonist call” value is “inactive”.

Regarding `CCCCCCCCCO`, the “odorant receptor agonist call” value was “inactive”.

As to `CCCCCCC(C)=O`, the “odorant receptor agonist call” value is “inactive”.

As for `CCCCCCCCS`, the “odorant receptor agonist call” value is “inactive”.

Turning to `CCCC(=O)C(C)=O`, the “odorant receptor agonist call” value was “inactive”.

For the compound `CCOC(=O)C(C)C`, the “odorant receptor agonist call” value was “inactive”.

Take `CCCCCCCCCS`: the “odorant receptor agonist call” value was “inactive”.

As to `CC(=O)OCC=C(C)C`, the “odorant receptor agonist call” value was “inactive”.

Consider `CCCCCCCCC(=O)O`, for which the “odorant receptor agonist call” value is “inactive”.

`CC(C)=CCCC(C)CCO` (configuration not stated): the “odorant receptor agonist call” value was “active”.

Regarding `CCCCC(=O)O`, the “odorant receptor agonist call” value was “inactive”.

Regarding `C=CCOC(=O)CCCCCC`, the “odorant receptor agonist call” value is “inactive”.

With `CCC(C(=O)O)c1ccccc1` (configuration not stated), the “odorant receptor agonist call” value is “inactive”.
